≈ marks a conversion by molar mass, not a printed value.
Assays:
Morganella morganii = assay: In vitro minimum inhibitory concentration (MIC) against Morganella morganii A 15153 at 37 degrees C for 18 h.; format: functional
Summary of the method: (§1)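 Two-fold serial broth dilution in nutrient broth. Inoculum adjusted to 10^6 cfu/mL. Compounds tested from 0.0005 to 250 µg/mL.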

Enterococcus faecium = assay: In vitro minimum inhibitory concentration (MIC) against Enterococcus faecium A 24885 at 37 degrees C for 18 h.; format: functional; summary of the method: as §1
Staphylococcus aureus [1] = assay: In vitro minimum inhibitory concentration (MIC) against Staphylococcus aureus Smith A 9537 at 37 degrees C for 18 hr; format: functional; summary of the method: as §1
Enterococcus faecalis = assay: In vitro minimum inhibitory concentration (MIC) against Enterococcus faecalis A 9808 at 37 degrees C for 18 h.; format: functional; summary of the method: as §1
Pseudomonas aeruginosa [2] = assay: In vitro minimum inhibitory concentration (MIC) against Pseudomonas aeruginosa A 9843 at 37 degrees C for 18 h; format: functional; summary of the method: as §1
Serratia marcescens = assay: In vitro minimum inhibitory concentration (MIC) against Serratia marcescens A 20019 at 37 degrees C for 18 hr; format: functional; summary of the method: as §1
Enterobacter cloacae [3] = assay: In vitro minimum inhibitory concentration (MIC) against Enterobacter cloacae A 9656 at 37 degree C for 18 h.; format: functional; summary of the method: as §1
Klebsiella pneumoniae [4] = assay: In vitro minimum inhibitory concentration (MIC) against Klebsiella pneumoniae A 9664 at 37 degrees C for 18 h.; format: functional; summary of the method: as §1
Escherichia coli [5] = assay: In vitro minimum inhibitory concentration (MIC) against Escherichia coli A 15119 at 37 degrees C for 18 h.; format: functional; summary of the method: as §1
Staphylococcus aureus [6] = assay: Efficacy on systematic infections against Staphylococcus aureus A 9537 after oral administration in mice; format: functional; conditions: read-out: PD50
Summary of the method: (§2)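 Mice given compound orally after lethal systemic infection. Read-out is the oral dose protecting 50% of mice from death (PD50), reported in mg/kg.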

Pseudomonas aeruginosa [7] = assay: In vitro minimum inhibitory concentration (MIC) against Pseudomonas aeruginosa A 9843 at 37 degree C for 18 h; format: functional; summary of the method: as §1
Canis familiaris [8] = organism: Canis familiaris; conditions: dog, in vivo, po, 25 mg/kg
Klebsiella pneumoniae [9] = assay: In vitro minimum inhibitory concentration (MIC) against Klebsiella pneumoniae A 9664 at 37 degrees C for 18 h; format: functional; summary of the method: as §1
Enterobacter cloacae [10] = assay: (§3) In vitro minimum inhibitory concentration (MIC) against Enterobacter cloacae A 9656 at 37 degrees C for 18 h.; format: functional
Mus musculus [11] = assay: Dose to protect 50% of mice from lethal infection after peroral administration.; format: functional; conditions: po; summary of the method: as §2
Mus musculus [12] = assay: Dose to protect 50% of mice from lethal infection after intravenous administration; format: functional
Canis familiaris [13] = assay: in vivo; conditions: dog, po, 25 mg/kg
[14] = (§4) Tested for aqueous solubility; conditions: aqueous medium
Klebsiella pneumoniae [15] = assay: Efficacy on systematic infections against Klebsiella pneumoniae A 9664 after oral administration in mice; format: functional; conditions: read-out: PD50; summary of the method: as §2
Pseudomonas aeruginosa [16] = assay: Efficacy on systematic infections against Pseudomonas aeruginosa A 9843 after oral administration in mice; format: functional; conditions: read-out: PD50; summary of the method: as §2
Canis familiaris [17] = assay: in vivo; conditions: dog, po, 25 mg/kg; remark: listed apart in the source
Escherichia coli [18] = assay: Efficacy on systematic infections against Escherichia coli A 15119 after oral administration in mice; format: functional; conditions: read-out: PD50; summary of the method: as §2
in vivo = conditions: dog, urine, po, 25 mg/kg
Enterobacter cloacae [19] = assay: In vitro minimum inhibitory concentration (MIC) against Enterobacter cloacae A 9656 at 37 degrees Celsius for 18 h.; format: functional; summary of the method: as §1
Klebsiella pneumoniae [20] = assay: In vitro minimum inhibitory concentration (MIC) against Klebsiella pneumoniae A 9664 at 37 degrees Celsius for 18 h.; format: functional; summary of the method: as §1
Enterobacter cloacae [21] = assay: as §3; format: functional; summary of the method: as §1; remark: listed apart in the source
Escherichia coli [22] = assay: In vitro minimum inhibitory concentration (MIC) against Escherichia coli A 15119 at 37 degrees Celsius for 18 h.; format: functional; summary of the method: as §1
[23] = as §4; format: physicochemical; conditions: aqueous medium; read-out: S
Summary of the method: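 An excess of solid was shaken overnight in water for injection at isoelectric pH. The mixture was filtered, and the filtrate was diluted and quantified by HPLC with UV detection.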

Klebsiella pneumoniae [24] = assay: In vitro minimum inhibitory concentration (MIC) […] A 9664 at 37 degrees Celsius for 18 h.; format: functional; summary of the method: as §1

Structure (SMILES) | MIC (Pseudomonas aeruginosa [2]) [µg/mL] | MIC (Klebsiella pneumoniae [4]) [µg/mL] | MIC (Morganella morganii) [µg/mL] | MIC (Enterococcus faecium) [µg/mL] | MIC (Staphylococcus aureus [1]) [µg/mL] | MIC (Enterococcus faecalis) [µg/mL] | MIC (Serratia marcescens) [µg/mL] | MIC (Escherichia coli [5]) [µg/mL] | ED50 (Staphylococcus aureus [6]) [mg/kg] | MIC (Pseudomonas aeruginosa [7]) [µg/mL] | MIC (Enterobacter cloacae [10]) [µg/mL] | ED50 (Klebsiella pneumoniae [15]) [mg/kg] | ED50 (Pseudomonas aeruginosa [16]) [mg/kg] | ED50 (Escherichia coli [18]) [mg/kg] | further results
CC(C)(C)n1cc(C(=O)O)c(=O)c2cc(F)c(N3C[C@H]4C[C@@H]3CN4)nc21 | – | – | 0.25 (≈ 0.694 µM) | 1 (≈ 2.77 µM) | 0.06 (≈ 0.166 µM) | 0.13 (≈ 0.361 µM) | 0.06 (≈ 0.166 µM) | 0.06 (≈ 0.166 µM) | 1.6 | 0.25 (≈ 0.694 µM) | 0.06 (≈ 0.166 µM) | 4.9 | 4.7 | 1.8 | AUC (Canis familiaris [8]): 55000 ng·h/mL; MIC (Klebsiella pneumoniae [9]): 0.06 µg/mL (≈ 0.166 µM); LD50 (Mus musculus [11]): 5000 mg/kg; LD50 (Mus musculus [12]): 303 mg/kg; Cmax (Canis familiaris [13]): 5600 ng/mL; solubility [14]: 80 µg/mL (≈ 222 µM); half-life (Canis familiaris [17]): 4.5 h; dose excreted (in vivo): 20%
CS(=O)(=O)O.C[C@H]1CN(c2nc3c(cc2F)c(=O)c(C(=O)O)cn3C(C)(C)C)C[C@@H]1N | – | – | 0.13 | 0.5 | 0.008 | 0.06 | 0.13 | 0.015 | 1.6 | 0.25 | 0.015 | 6.3 | 6.3 | 2.4 | MIC (Klebsiella pneumoniae [20]): 0.06 µg/mL
CC(C)(C)n1cc(C(=O)O)c(=O)c2cc(F)c(N3C[C@H]4C[C@@H]3CN4)cc21.CS(=O)(=O)O | – | – | 2 | 4 | 0.5 | 2 | 0.25 | 0.5 | – | 0.5 | 0.25 | – | – | – | solubility [23]: 230 µg/mL; MIC (Klebsiella pneumoniae [24]): 0.13 µg/mL

More lines, main results first:

MIC (Pseudomonas aeruginosa [2]) [µg/mL] | MIC (Klebsiella pneumoniae [4]) [µg/mL] | Structure (SMILES) | MIC (Morganella morganii) [µg/mL] | MIC (Enterococcus faecium) [µg/mL] | MIC (Staphylococcus aureus [1]) [µg/mL] | MIC (Enterococcus faecalis) [µg/mL] | MIC (Serratia marcescens) [µg/mL] | MIC (Escherichia coli [5]) [µg/mL] | ED50 (Staphylococcus aureus [6]) [mg/kg] | MIC (Pseudomonas aeruginosa [7]) [µg/mL] | MIC (Enterobacter cloacae [10]) [µg/mL] | ED50 (Klebsiella pneumoniae [15]) [mg/kg] | ED50 (Pseudomonas aeruginosa [16]) [mg/kg] | ED50 (Escherichia coli [18]) [mg/kg] | further results
8 (≈ 22.1 µM) | 2 (≈ 5.52 µM) | CC1CN(c2nc3c(cc2F)c(=O)c(C(=O)O)cn3C(C)(C)C)CCN1 (stereo not given) | 4 (≈ 11 µM) | 2 (≈ 5.52 µM) | 0.13 (≈ 0.359 µM) | 0.5 (≈ 1.38 µM) | 4 (≈ 11 µM) | 0.5 (≈ 1.38 µM) | – | – | – | – | – | – | MIC (Enterobacter cloacae [3]): 1 µg/mL (≈ 2.76 µM)
– | 0.06 (≈ 0.159 µM) | CCNC1CCN(c2nc3c(cc2F)c(=O)c(C(=O)O)cn3C(C)(C)C)C1 (stereo not given) | 1 (≈ 2.66 µM) | 4 (≈ 10.6 µM) | 0.06 (≈ 0.159 µM) | 0.13 (≈ 0.345 µM) | 1 (≈ 2.66 µM) | 0.06 (≈ 0.159 µM) | – | 4 (≈ 10.6 µM) | – | – | – | – | MIC (Enterobacter cloacae [19]): 0.25 µg/mL (≈ 0.664 µM)
4 (≈ 10.7 µM) | 0.5 (≈ 1.33 µM) | CC1CN(c2cc3c(cc2F)c(=O)c(C(=O)O)cn3C(C)(C)C)CC(C)N1 (stereo not given) | 1 (≈ 2.66 µM) | 8 (≈ 21.3 µM) | 0.25 (≈ 0.666 µM) | 2 (≈ 5.33 µM) | 2 (≈ 5.33 µM) | – | – | – | – | – | – | – | MIC (Enterobacter cloacae [21]): 0.13 µg/mL (≈ 0.346 µM); MIC (Escherichia coli [22]): 0.13 µg/mL (≈ 0.346 µM)

From ChEMBL document CHEMBL1124759, “Fluoronaphthyridines and quinolones as antibacterial agents. 2. Synthesis and structure-activity relationships of new 1-tert-butyl 7-substituted derivatives” (J Med Chem, 1990)
